Reference: ChEMBL document CHEMBL4376840, “Application of Fluorine- and Nitrogen-Walk Approaches: Defining the Structural and Functional Diversity of 2-Phenylindole Class of Cannabinoid 1 Receptor Positive Allosteric Modulators” (J Med Chem, 2020)

Key:
Cannabinoid receptor 1 [1] = target: T1, Cannabinoid receptor 1 (Homo sapiens, UniProt P21554); experiment: Positive allosteric modulatory activity at human CB1R expressed in CHO-K1 cells assessed as increase in CP55940-induced beta-arrestin2 recruitment after 90 mins in presence of CP55940 at EC20 concentration by pathhunter beta-arrestin assay; format: cell-based
In short: (§1)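 Read-out was chemiluminescent β-arrestin2 recruitment, fit with a 4-parameter regression. n = 1–3 independent experiments in duplicate.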

Cannabinoid receptor 1 [2] = target: T1, Cannabinoid receptor 1; experiment: Positive allosteric modulatory activity at human CB1R expressed in CHO-K1 cells assessed as increase in CP55940-induced inhibition of forskolin-stimulated cAMP production after 30 mins in presence of CP55940 at EC20 concentration by hit-hunter cAMP assay relative to control; format: functional, cell-based
In short: (§2)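 Read-out was chemiluminescent cAMP detection, fit with a variable-slope 4-parameter regression. n = 1–3 independent experiments in duplicate.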

Cannabinoid receptor 1 [3] = target: T1, Cannabinoid receptor 1; experiment: Positive allosteric modulatory activity at human CB1R expressed in CHO-K1 cells assessed as increase in CP55940-induced inhibition of forskolin-stimulated cAMP production after 30 mins in presence of CP55940 at EC20 concentration by hit-hunter cAMP assay; format: functional, cell-based; in short: as §2
Cannabinoid receptor 1 [4] = target: T1, Cannabinoid receptor 1; experiment: Positive allosteric modulatory activity at human CB1R expressed in CHO-K1 cells assessed as increase in CP55940-induced beta-arrestin2 recruitment after 90 mins in presence of CP55940 at EC20 concentration by pathhunter beta-arrestin assay relative to control; format: cell-based; in short: as §1
[5] = buffer, pH 7.4, 24 h
[6] = target: Cannabinoid receptor 1 (Rattus norvegicus) (UniProt P20272); experiment: Allosteric agonist activity at N-terminal GFP-tagged rat CB1R expressed in HEK293 cells assessed as inhibition of forskolin-induced cAMP production by measuring cAMP accumulation at minimal level at higher concentrations after 30 min by TR-FRET assay relative to forskolin; format: functional, cell-based
In short: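 HEK293 cells stably expressing N-terminal GFP-tagged rat CB1R were trypsin-EDTA dissociated and resuspended in HBSS with 0.1% BSA and 0.5mM IBMX at 500 cells/well. Cells got 5μM forskolin plus compound (1 pM – 10 μM) alone for 30 min. 4-parameter fit; Emin is the lower plateau. n ≥ 3, triplicate.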

Cannabinoid receptor 1 [7] = target: T1, Cannabinoid receptor 1; experiment: Positive allosteric modulatory activity at human CB1R expressed in CHO-K1 cells assessed as maximal increase in CP55940-induced beta arrestin2 recruitment after 90 mins in presence of 100 nM CP55940 by pathhunter beta-arrestin assay relative to CP55940; format: cell-based
Cannabinoid receptor 1 [8] = target: T1, Cannabinoid receptor 1; experiment: Agonist activity at human CB1 receptor expressed in CHO cell membranes assessed as increase in G-protein coupling by measuring [35S]GTPgammaS binding after 90 mins in presence of [35S]GTPgammaS by liquid scintillation analysis relative to control; format: functional
In short: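 [35S]GTPγS binding to G protein in membranes from CHO cells stably expressing human CB1R, with test compound given alone. Data fit to a variable-slope 4-parameter nonlinear regression. n = 4–6 independent experiments in duplicate.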

Cannabinoid receptor 1 [9] = target: T1, Cannabinoid receptor 1; experiment: Allosteric agonist activity at human CB1R expressed in CHO-K1 cells assessed as increase in beta arrestin2 recruitment after 90 mins by pathhunter beta-arrestin assay relative to CP55940; format: cell-based
In short: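 PathHunter CHO-K1 hCB1R cells (20,000/well) were held overnight in Opti-MEM with 1% FBS. Compound alone (0.10 nM – 10 μM) was given at 37°C for 90 min, then detection solution for 60 min at room temperature and chemiluminescence was read.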

[10] = target: Cannabinoid receptor 1 (Rattus norvegicus) (UniProt P20272); experiment: Positive allosteric modulatory activity at N-terminal GFP-tagged rat CB1R receptor expressed in HEK293 cells assessed as leftward shift in CP55940 dependent concentration response curve for inhibition of forskolin-induced cAMP accumulation after 30 mins by TR-FRET assay; format: functional, cell-based
[11] = target: Cannabinoid receptor 1 (Rattus norvegicus) (UniProt P20272); experiment: Positive allosteric modulatory activity at N-terminal GFP-tagged rat CB1R receptor expressed in HEK293 cells assessed as downward shift in CP55940 dependent concentration response curve for inhibition of forskolin-induced cAMP accumulation after 30 mins by TR-FRET assay; format: functional, cell-based
Cannabinoid receptor 1 [12] = target: T1, Cannabinoid receptor 1; experiment: Positive allosteric modulatory activity at human CB1R expressed in CHO-K1 cells assessed as increase in CP55940-induced inhibition of forskolin-induced cAMP accumulation by measuring cAMP accumulation at minimal level at higher concentration after 90 mins in presence of 100 nM CP55940 by hit-hunter cAMP assay relative to forskolin; format: functional, cell-based
In short: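 Uses the HitHunter CHO-K1 hCB1R cAMP set-up above. […] Data normalized to % forskolin, 4-parameter fit. n ≥ 6, triplicate.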

Cannabinoid receptor 1 [13] = target: T1, Cannabinoid receptor 1; experiment: Allosteric agonist activity at human CB1R expressed in CHO-K1 cells assessed as inhibition of forskolin-induced cAMP accumulation by measuring cAMP accumulation at minimal level at higher concentrations after 90 mins by hit-hunter cAMP assay relative to forskolin; format: functional, cell-based
In short: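 HitHunter CHO-K1 hCB1R cells (20,000/well) were held overnight in Opti-MEM with 1% FBS. They were then co-treated at 37°C with 10 μM forskolin plus compound alone (0.10 nM – 10 μM) for 90 min. Chemiluminescent cAMP detection followed (two 60-min room-temperature steps). Data as % forskolin, variable-slope 4-parameter fit; Emin is the lower plateau. n ≥ 6, triplicate.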

Cannabinoid receptor 1 (Rattus norvegicus), sequence (P20272 whole entry): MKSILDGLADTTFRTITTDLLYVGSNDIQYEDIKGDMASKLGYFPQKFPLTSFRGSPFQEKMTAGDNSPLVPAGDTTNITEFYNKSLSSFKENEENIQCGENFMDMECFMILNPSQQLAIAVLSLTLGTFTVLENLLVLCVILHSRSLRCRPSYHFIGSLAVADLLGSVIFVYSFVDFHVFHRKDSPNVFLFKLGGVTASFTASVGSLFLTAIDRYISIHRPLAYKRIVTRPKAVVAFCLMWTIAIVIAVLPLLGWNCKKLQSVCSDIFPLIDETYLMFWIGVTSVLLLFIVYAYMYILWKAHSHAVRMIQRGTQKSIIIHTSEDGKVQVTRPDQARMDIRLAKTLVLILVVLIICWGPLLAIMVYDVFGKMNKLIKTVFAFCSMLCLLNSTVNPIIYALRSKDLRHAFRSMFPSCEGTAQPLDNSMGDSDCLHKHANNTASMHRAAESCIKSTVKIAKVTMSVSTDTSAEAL
T1 sequence (P21554 whole entry): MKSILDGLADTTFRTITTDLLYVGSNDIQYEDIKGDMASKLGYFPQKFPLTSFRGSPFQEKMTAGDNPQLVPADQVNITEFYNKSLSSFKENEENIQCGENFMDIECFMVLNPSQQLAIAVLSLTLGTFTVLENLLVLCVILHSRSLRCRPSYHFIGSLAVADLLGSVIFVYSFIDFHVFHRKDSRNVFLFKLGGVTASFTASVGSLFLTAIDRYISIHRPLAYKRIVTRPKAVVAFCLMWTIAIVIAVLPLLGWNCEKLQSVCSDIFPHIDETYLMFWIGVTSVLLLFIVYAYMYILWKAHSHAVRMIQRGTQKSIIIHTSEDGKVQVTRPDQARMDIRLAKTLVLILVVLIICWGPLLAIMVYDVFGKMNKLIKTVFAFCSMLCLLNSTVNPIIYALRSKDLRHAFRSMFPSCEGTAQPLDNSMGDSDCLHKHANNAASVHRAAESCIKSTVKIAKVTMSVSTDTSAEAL

SMILES | EC50 (Cannabinoid receptor 1 [1]) | Emax (Cannabinoid receptor 1 [2]) | EC50 (Cannabinoid receptor 1 [3]) | Emax (Cannabinoid receptor 1 [4]) | Therm_solubility [5] | further results
O=[N+]([O-])CC(c1ccccc1)c1c(-c2ccc(F)cc2)[nH]c2ccccc12 (configuration not stated) | > 10000 nM | 120% | 1600 nM | -2.2% |  | 
O=[N+]([O-])CC(c1ccccc1)c1c(-c2ccccc2)[nH]c2cccnc12 (configuration not stated) | 1600 nM | 81% | > 10000 nM | 30% | 11.2 µM | 
O=[N+]([O-])CC(c1ccccc1)c1c(-c2ccccc2)[nH]c2cnccc12 (configuration not stated) | > 10000 nM | 5.2% | 450 nM | 5.1% | 6.8 µM | 
O=[N+]([O-])CC(c1ccccc1)c1c(-c2ccccc2)[nH]c2ncccc12 (configuration not stated) | > 10000 nM | 39% | 1100 nM | 7% | 159 µM | 
O=[N+]([O-])CC(c1ccc(F)cc1)c1c(-c2ccccc2)[nH]c2cc(F)ccc12 (configuration not stated) | 1100 nM | 47% | 1300 nM | 32% |  | 
O=[N+]([O-])CC(c1ccccn1)c1c(-c2ccccc2)[nH]c2ccccc12 (configuration not stated) | > 10000 nM | 130% | 260 nM | 5.8% | 2.8 µM | 
O=[N+]([O-])CC(c1ccc(F)cc1)c1c(-c2cccc(F)c2)[nH]c2cc(F)ccc12 (configuration not stated) | 2100 nM | 91% | 1150 nM | 56% |  | 
O=[N+]([O-])CC(c1ccccc1)c1c(-c2ccncc2)[nH]c2ccccc12 (configuration not stated) | 1600 nM | 88% | 3100 nM | 19% | 2.1 µM | 
O=[N+]([O-])CC(c1ccc(F)cc1)c1c(-c2ccccc2)[nH]c2ccccc12 (configuration not stated) | > 10000 nM | 110% | 440 nM | 8% |  | 
O=[N+]([O-])CC(c1cccnc1)c1c(-c2ccccc2)[nH]c2ccccc12 (configuration not stated) | > 10000 nM | 170% | 3100 nM | -8.1% | 1.1 µM | 
O=[N+]([O-])CC(c1ccc(F)cc1)c1c(-c2ccccc2)[nH]c2c(F)cccc12 (configuration not stated) | 700 nM | 121% | 270 nM | 27% |  | 
O=[N+]([O-])CC(c1ccccc1)c1c(-c2cccnc2)[nH]c2ccccc12 (configuration not stated) | > 10000 nM | 150% | 1100 nM | 9.2% | 4.9 µM | 
O=[N+]([O-])CC(c1ccccc1)c1c(-c2ccccc2F)[nH]c2ccccc12 (configuration not stated) | 710 nM | 140% | 1400 nM | 7% |  | 
O=[N+]([O-])CC(c1cccc(F)c1)c1c(-c2ccccc2)[nH]c2ccccc12 (configuration not stated) | 2500 nM | 130% | 730 nM | 19% |  | 
O=[N+]([O-])CC(c1ccccc1)c1c(-c2cccc(F)c2)[nH]c2ccccc12 (configuration not stated) | 1300 nM |  | 80 nM |  |  | 
O=[N+]([O-])CC(c1ccccc1)c1c(-c2ccccc2)[nH]c2ccc(F)cc12 (configuration not stated) | 740 nM | 130% | 191 nM | 23% |  | 
O=[N+]([O-])CC(c1ccc(F)cc1)c1c(-c2cccc(F)c2)[nH]c2c(F)cccc12 (configuration not stated) | 1100 nM | 110% | 230 nM | 43% |  | 
O=[N+]([O-])CC(c1ccccc1F)c1c(-c2ccccc2)[nH]c2ccccc12 (configuration not stated) | 1060 nM | 110% | 43 nM | 63% |  | 
CCCCCCC(C)(C)c1ccc([C@@H]2C[C@H](O)CC[C@H]2CCCO)c(O)c1 |  |  |  |  |  | Emin [6]: 29%
O=[N+]([O-])CC(c1ccccc1)c1c(-c2ccccc2)[nH]c2ccccc12 (racemic) |  |  |  | 46% |  | Emax (Cannabinoid receptor 1 [7]): 72%; Emax (Cannabinoid receptor 1 [8]): 28%; Emax (Cannabinoid receptor 1 [9]): 27%; Activity [10]: Dose-dependent effect; Activity [11]: Dose-dependent effect; Emin (Cannabinoid receptor 1 [12]): 21%; Emin (Cannabinoid receptor 1 [13]): 1.8%
O=[N+]([O-])CC(c1ccncc1)c1c(-c2ccccc2)[nH]c2ccccc12 (configuration not stated) | 4000 nM | 110% | 510 nM | 25% | 36.7 µM | 
O=[N+]([O-])CC(c1ccccc1)c1c(-c2ccccc2)[nH]c2c(F)cccc12 (configuration not stated) | 750 nM | 120% | 22 nM | 45% |  | 
O=[N+]([O-])CC(c1ccccc1)c1c(-c2ccccc2)[nH]c2ccncc12 (configuration not stated) | > 10000 nM | 4% | > 10000 nM | 2.8% | 23.6 µM | 
O=[N+]([O-])CC(c1ccccc1)c1c(-c2ccccc2)[nH]c2cc(F)ccc12 (configuration not stated) | 1100 nM | 120% | 110 nM | 38% |  | 
O=[N+]([O-])CC(c1ccccc1)c1c(-c2ccccc2)[nH]c2cccc(F)c12 (configuration not stated) | 900 nM | 120% | 130 nM | 37% |  | 
O=[N+]([O-])CC(c1ccccc1F)c1c(-c2ccccc2)[nH]c2cc(F)ccc12 (configuration not stated) | 1140 nM |  | 58 nM |  |  | 
O=[N+]([O-])CC(c1ccccc1F)c1c(-c2ccccc2)[nH]c2c(F)cccc12 (configuration not stated) | 680 nM |  | 21 nM |  |  | 
